In ChEMBL document CHEMBL4002575, “Progress in the development of β-lactams as N-Acylethanolamine Acid Amidase (NAAA) inhibitors: Synthesis and SAR study of new, potent N-O-substituted derivatives” (Eur J Med Chem, 2017):
Activity calls are given as the source filed them. No cut-off for these calls is given here.

Columns and labels:
[1] = biological target: T1, N-acylethanolamine-hydrolyzing acid amidase (Homo sapiens, UniProt Q02083); test: Inhibition of recombinant human spleen NAAA expressed in HEK293 cells using PAMCA as substrate preincubated for 10 mins followed by substrate addition measured after 50 mins by fluorescence assay
T1 sequence (Q02083 whole entry): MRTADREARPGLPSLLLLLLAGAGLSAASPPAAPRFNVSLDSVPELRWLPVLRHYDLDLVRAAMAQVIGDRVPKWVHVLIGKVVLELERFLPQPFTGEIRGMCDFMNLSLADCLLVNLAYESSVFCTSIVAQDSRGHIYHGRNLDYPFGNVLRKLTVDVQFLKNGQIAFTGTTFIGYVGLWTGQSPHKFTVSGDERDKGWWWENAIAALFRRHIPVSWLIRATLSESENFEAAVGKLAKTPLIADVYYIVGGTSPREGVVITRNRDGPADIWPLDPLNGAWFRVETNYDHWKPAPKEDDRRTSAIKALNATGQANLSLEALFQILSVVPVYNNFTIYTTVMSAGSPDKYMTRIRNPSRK

[2] = Half life in mouse plasma at 2 uM after 2 hrs by LC/MS-MS method; format: ADME, cell-free
[3] = Apparent half life in PBS at pH 7.4 at 1 uM at 37 degC after 24 hrs in presence of 10% MeCN by UPLC-MS method; format: physicochemical; conditions: read-out: t1/2(app)
How it was run: (§1)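 Compound incubated 24 h at 37 °C in 0.01 M PBS, pH 7.4, containing 10% MeCN.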

[4] = Half life in rat plasma at 2 uM after 2 hrs by LC/MS-MS method; format: ADME, cell-free
Mus musculus [5] = test: Antiinflammatory activity in CD1 mouse assessed as inhibition of carrageenan-induced paw edema at 0.5 to 50 ug/paw administered intraplantarly post carrageenan challenge measured over 2 to 48 hrs by plethysmometer; format: functional
How it was run: (§2)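 Male CD1 mice (25-30 g). Paw edema induced by λ-carrageenan (1% w/v in sterile water, 50 µl) injected into the left hind paw. A fresh suspension in 80% sterile saline/10% PEG-400/10% Tween 80 (10 µl per animal) was given by intraplantar injection just after carrageenan, as a single dose of 0.5–50 µg/paw. Edema was read by plethysmometer and heat hyperalgesia by behavioural test, both blind.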

Mus musculus [6] = test: Analgesic activity in CD1 mouse assessed as inhibition of carrageenan-induced heat hyperalgesia at 0.5 to 50 ug/paw administered intraplantarly post carrageenan challenge measured over 2 to 48 hrs; format: functional; how it was run: as §2
Acid ceramidase = biological target: T2, Acid ceramidase (Homo sapiens, UniProt Q13510); test: Inhibition of human acid ceramidase expressed in HEK293 cells using N-[(1S,2R)-2-hydroxy-1-(hydroxymethyl)-4-(2-oxochromen-7-yl)-oxybutyl]dodecanamide as substrate preincubated for 10 mins followed by substrate addition measured after 3 hrs by fluorescence assay; format: cell-based
T2 sequence (Q13510 whole entry): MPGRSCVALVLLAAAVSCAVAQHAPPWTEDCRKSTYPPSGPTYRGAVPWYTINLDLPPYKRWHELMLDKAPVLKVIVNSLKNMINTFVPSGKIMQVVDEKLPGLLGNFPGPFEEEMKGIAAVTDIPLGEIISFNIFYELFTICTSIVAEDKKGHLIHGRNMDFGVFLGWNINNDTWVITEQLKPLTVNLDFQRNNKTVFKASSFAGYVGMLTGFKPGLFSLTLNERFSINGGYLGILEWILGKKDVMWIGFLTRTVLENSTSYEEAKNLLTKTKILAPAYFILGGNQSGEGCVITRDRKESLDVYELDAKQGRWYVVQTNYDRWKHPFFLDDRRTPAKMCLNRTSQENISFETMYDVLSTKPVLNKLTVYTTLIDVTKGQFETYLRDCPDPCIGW
How it was run: (§3)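 Human acid ceramidase fluorogenic assay. IC50 taken as the mean of three determinations.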

[7] = biological target: T3, Fatty-acid amide hydrolase 1 (Homo sapiens) (UniProt O00519); test: Inhibition of human FAAH1 expressed in HEK293 cells at 10 uM using [3H]anandamide as substrate preincubated for 10 mins followed by substrate addition measured after 30 mins by liquid scintillation counting method relative to control
T3 sequence (whole entry): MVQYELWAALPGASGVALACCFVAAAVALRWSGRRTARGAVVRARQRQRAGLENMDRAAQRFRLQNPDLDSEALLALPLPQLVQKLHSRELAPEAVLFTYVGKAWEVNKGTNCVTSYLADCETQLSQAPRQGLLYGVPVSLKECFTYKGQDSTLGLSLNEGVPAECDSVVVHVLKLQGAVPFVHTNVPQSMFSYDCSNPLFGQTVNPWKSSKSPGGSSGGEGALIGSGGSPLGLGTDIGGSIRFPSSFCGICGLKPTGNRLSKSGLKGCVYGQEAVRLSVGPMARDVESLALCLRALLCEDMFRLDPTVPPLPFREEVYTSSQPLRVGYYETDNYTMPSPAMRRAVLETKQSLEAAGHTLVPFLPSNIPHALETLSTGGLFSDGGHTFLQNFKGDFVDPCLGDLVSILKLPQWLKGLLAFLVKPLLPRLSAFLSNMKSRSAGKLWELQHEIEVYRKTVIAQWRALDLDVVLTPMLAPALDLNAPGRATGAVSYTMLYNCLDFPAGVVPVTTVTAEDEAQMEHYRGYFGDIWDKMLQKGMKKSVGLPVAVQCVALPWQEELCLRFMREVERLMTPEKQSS

Homo sapiens = species: Homo sapiens; test: Selectivity ratio of IC50 for human acid ceramidase to IC50 for recombinant human spleen NAAA
How it was run: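 Ratio of h-AC IC50 to h-NAAA IC50, each the mean of three determinations in fluorogenic assays. The NAAA was recombinant human enzyme overexpressed in HEK293 cells, purified, then activated for 3 h at 37 °C at pH 4.5 (phosphate/citrate, 3 mM DTT, 0.1% Triton X-100). The NAAA substrate was PAMCA (hexadecanamide of 7-amino-4-methylcoumarin).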

[8] = biological target: T4, Acid ceramidase (Homo sapiens) (UniProt Q13510); test: Inhibition of human acid ceramidase expressed in HEK293 cells at 50 uM using N-[(1S,2R)-2-hydroxy-1-(hydroxymethyl)-4-(2-oxochromen-7-yl)-oxybutyl]dodecanamide as substrate preincubated for 10 mins followed by substrate addition measured after 3 hrs by fluorescence assay relative to control; format: cell-based; how it was run: as §3
T4 sequence (whole entry): T2 sequence (Q13510 whole entry)

[9] = Chemical stability in PBS at pH 7.4 assessed as parent compound remaining at 1 uM at 37 degC after 24 hrs in presence of 10% MeCN by UPLC-MS method; format: physicochemical; conditions: read-out: Stability; how it was run: as §1
Rattus norvegicus = test: Oral bioavailability in Sprague-Dawley rat at 10 mg/kg after 15 to 1440 mins by UPLC/MS analysis; format: ADME, organism-based; conditions: in vivo

Row | IC50 [1] | half-life at 2 µM [2] | half-life at 1 µM [3] | half-life at 2 µM [4] | inhibition [7] | SMILES | also measured
1 | 16 nM |  |  |  |  | CON1C[C@H](NC(=O)OCCCCC2CCCCC2)C1=O | 
2 | 56 nM |  |  |  |  | CON1C[C@@H](NC(=O)OCCCCC2CCCCC2)C1=O | 
3 | > 50000 nM |  |  |  |  | CC(=O)N1C[C@H](NC(=O)OCCCCC2CCCCC2)C1=O | 
4 | > 50000 nM |  |  |  |  | C[C@H]1[C@H](NC(=O)OCCCCC2CCCCC2)C(=O)N1OC(C)(C)C | 
5 | 1980 nM |  |  |  |  | CN1C[C@H](NC(=O)OCCCCC2CCCCC2)C1=O | 
6 |  | < 5 min | 727 min | < 5 min | > 50% | C[C@H]1[C@H](NC(=O)OCCCCC2CCCCC2)C(=O)N1Oc1ccc(S(C)(=O)=O)cc1 | inhibition (Mus musculus [5]): Active; inhibition (Mus musculus [6]): Active; IC50 (Acid ceramidase): 2020 nM
7 |  | < 5 min | > 1440 min | < 5 min | > 50% | C[C@H]1[C@H](NC(=O)OCCCCC2CCCCC2)C(=O)N1OCCCS(C)(=O)=O | Ratio IC50 (Homo sapiens): > 1000; inhibition [8]: > 50%; remaining at 24 h, 1 µM [9]: 67%
8 | 7180 nM |  |  |  |  | COC(=O)N1C[C@H](NC(=O)OCCCCC2CCCCC2)C1=O | 
9 |  | < 5 min | > 1440 min | < 5 min | > 50% | CON1C(=O)[C@@H](NC(=O)OCCCCC2CCCCC2)[C@@H]1C | inhibition [8]: > 50%; remaining at 24 h, 1 µM [9]: 97%
10 |  | < 5 min | > 1440 min | < 5 min | > 50% | C[C@H]1[C@H](NC(=O)OCCCCC2CCCCC2)C(=O)N1Oc1ccccc1 | Ratio IC50 (Homo sapiens): 13; remaining at 24 h, 1 µM [9]: 63%; IC50 (Acid ceramidase): 300 nM
11 |  | 130 min |  |  |  | CCCCCCCCC(=O)N[C@H]1CNC1=O | F (Rattus norvegicus): 67%
